Test results as given in ChEMBL document CHEMBL5154824, “Design and synthesis of multifunctional microtubule targeting agents endowed with dual pro-apoptotic and anti-autophagic efficacy” (Eur J Med Chem, 2022).
Activity calls are given as the source filed them. The calls are words filed in the database; no cut-off is given here.

Tests used:
[1] = Induction of Pro-apoptosis in human HL-60 cells assessed as increase in apoptotic cells at 10 uM after 48 hrs by Annexin-V/PI-staining based flow cytometry; type: functional
HL-60 [2] = assay: Induction of autophagy in human HL-60 cells assessed as increase in p62 protein level at 10 uM […] by Immunoblotting analysis; type: functional, cell-based
HL-60 [3] = assay: Induction of autophagy in human HL-60 cells assessed as increase in LC3-II protein level at 10 uM in presence of chloroquine […] by Immunoblotting analysis; type: functional, cell-based
HL-60 [4] = assay: Induction of autophagy in human HL-60 cells assessed as increase in LC3-II protein level at 10 uM measured up to 1 hr by Immunoblotting analysis; type: functional, cell-based
Emu-TCL1 = assay: Induction of apoptosis in mouse Emu-TCL1 cells model of CLL assessed as mitochondrial membrane depolarization at 10 uM after 48 hrs by TMRM dye based flow cytometric analysis; type: functional, cell-based
In short: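 Splenocytes from Eμ-TCL1 leukaemic mice were treated with 10 μM or DMSO vehicle for 48 h, then TMRM-loaded. Flow cytometry gave the percentage of TMRM-low cells as mean ± SD (n = 3).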

[5] = Induction of Pro-apoptosis in human HL-60 cells assessed as increase in apoptotic cells at 10 uM after 24 hrs by TMRM dye based flow cytometric analysis; type: functional
[6] = target: Nuclear factor NF-kappa-B complex (Homo sapiens) (UniProt Q00653+P19838+Q04206); assay: Inhibition of NF-kappaB phosphorylation in human HL-60 cells at 10 uM measured after 2 hrs by Immunoblotting analysis; type: cell-based
Sequence of Nuclear factor NF-kappa-B complex (Homo sapiens) (P19838 whole entry, looked up): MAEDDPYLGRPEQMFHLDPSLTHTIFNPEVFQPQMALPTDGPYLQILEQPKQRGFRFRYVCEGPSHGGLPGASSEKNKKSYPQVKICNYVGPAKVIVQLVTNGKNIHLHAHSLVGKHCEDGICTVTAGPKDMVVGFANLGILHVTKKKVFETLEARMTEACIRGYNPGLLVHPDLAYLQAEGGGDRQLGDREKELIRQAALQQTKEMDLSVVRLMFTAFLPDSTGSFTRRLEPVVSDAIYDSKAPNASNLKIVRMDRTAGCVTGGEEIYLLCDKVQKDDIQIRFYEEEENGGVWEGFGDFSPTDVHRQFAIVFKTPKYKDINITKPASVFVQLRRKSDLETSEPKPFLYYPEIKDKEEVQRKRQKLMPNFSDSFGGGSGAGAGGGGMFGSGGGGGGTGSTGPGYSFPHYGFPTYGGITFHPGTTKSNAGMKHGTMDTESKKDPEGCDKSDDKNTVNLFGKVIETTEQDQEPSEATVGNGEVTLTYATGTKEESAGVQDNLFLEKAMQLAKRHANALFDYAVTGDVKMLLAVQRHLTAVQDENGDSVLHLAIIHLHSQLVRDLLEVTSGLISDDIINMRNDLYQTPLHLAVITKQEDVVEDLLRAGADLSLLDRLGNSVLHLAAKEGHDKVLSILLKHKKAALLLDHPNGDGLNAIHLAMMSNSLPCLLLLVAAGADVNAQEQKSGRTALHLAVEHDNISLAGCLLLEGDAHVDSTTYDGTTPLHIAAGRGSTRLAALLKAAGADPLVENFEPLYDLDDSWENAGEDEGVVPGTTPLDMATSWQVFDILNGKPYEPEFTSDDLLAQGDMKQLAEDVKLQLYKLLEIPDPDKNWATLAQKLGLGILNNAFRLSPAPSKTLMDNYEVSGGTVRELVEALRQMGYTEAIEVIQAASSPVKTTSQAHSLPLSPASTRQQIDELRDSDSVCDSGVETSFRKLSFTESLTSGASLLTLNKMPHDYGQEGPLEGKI
Sequence of Nuclear factor NF-kappa-B complex (Homo sapiens) (Q00653 whole entry, looked up): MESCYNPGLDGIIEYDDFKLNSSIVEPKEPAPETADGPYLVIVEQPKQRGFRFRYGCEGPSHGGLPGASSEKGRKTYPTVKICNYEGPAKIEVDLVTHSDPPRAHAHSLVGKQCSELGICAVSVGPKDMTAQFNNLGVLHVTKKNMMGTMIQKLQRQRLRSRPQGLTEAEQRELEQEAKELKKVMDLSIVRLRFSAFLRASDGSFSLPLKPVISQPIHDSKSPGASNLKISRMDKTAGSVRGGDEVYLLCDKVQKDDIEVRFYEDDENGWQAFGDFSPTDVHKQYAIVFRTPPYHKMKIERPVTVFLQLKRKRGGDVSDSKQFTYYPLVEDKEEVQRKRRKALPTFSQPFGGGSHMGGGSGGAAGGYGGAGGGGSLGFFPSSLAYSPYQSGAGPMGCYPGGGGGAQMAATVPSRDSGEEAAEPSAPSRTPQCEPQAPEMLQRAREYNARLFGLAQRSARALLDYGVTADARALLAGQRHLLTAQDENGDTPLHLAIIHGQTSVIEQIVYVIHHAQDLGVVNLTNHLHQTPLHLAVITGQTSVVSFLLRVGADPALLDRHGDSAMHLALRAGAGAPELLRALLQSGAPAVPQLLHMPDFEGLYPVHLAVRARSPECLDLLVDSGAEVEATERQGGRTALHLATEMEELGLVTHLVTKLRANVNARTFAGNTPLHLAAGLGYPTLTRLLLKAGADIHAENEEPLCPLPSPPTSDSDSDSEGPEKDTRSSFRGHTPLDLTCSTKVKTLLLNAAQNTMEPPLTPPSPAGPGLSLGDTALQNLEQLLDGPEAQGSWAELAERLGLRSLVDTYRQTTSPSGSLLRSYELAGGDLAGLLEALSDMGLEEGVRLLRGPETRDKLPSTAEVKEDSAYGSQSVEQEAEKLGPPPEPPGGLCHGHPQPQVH
Sequence of Nuclear factor NF-kappa-B complex (Homo sapiens) (Q04206 whole entry, looked up): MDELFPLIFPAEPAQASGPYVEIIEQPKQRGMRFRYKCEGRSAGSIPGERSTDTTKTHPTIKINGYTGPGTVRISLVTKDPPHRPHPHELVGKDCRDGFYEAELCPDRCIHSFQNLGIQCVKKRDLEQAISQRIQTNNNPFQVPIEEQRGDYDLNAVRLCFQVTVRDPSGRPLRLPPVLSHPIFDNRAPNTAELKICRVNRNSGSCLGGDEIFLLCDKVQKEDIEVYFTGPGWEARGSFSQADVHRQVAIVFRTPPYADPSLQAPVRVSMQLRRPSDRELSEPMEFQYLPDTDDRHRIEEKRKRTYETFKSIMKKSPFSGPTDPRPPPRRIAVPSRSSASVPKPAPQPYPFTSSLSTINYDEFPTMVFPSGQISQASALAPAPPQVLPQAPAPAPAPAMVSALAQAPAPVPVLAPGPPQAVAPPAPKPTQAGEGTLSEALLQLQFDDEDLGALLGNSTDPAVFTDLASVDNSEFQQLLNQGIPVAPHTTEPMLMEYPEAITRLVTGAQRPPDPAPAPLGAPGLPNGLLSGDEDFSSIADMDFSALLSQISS
In short: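 HL-60 cells were treated at 10 μM or with DMSO vehicle for 2 h. Phospho-NF-κB and phospho-Erk1/2 were immunoblotted and quantified by densitometry relative to β-tubulin. Data are mean ± SD (n = 2), analysed by one-way ANOVA.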

[7] = Induction of Pro-apoptosis in human HL-60 cells assessed as increase in apoptotic cells at 25 uM after 24 hrs by TMRM dye based flow cytometric analysis; type: functional
NIH3T3 = assay: Cytotoxicity against mouse NIH3T3 cells assessed as inhibition of cell growth measured after 24 hrs by neutral red uptake assay; type: functional, cell-based; details: NIH3T3, 24 h
In short: (§1)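 Neutral red uptake viability test. NIH3T3 fibroblasts or primary human oral epithelial cells were exposed to compound at 0.1 to 120 μM. EC50 was derived, with SD below 5%.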

[8] = Ratio of IC50 for cytotoxicity against human […] assessed as inhibition of cell growth measured after 48 hrs to IC50 for cytotoxicity against human A2780 cells assessed as inhibition of cell growth measured after 48 hrs; type: functional
In short: (§2)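 MTT assay: cells exposed to increasing compound concentrations for 48 h. Lines were A2780 and its P-gp-overexpressing A2780AD counterpart, and HeLa and HeLa β3 (tubulin β3-overexpressing). IC50 is the mean ± SD of three independent experiments. R/S is the IC50 in the resistant line divided by that in the parental line.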

Tubulin (Homo sapiens) = Tubulin (Homo sapiens) (UniProt P68371+Q9H4B7+P0DPH7+P68366+Q13509+Q71U36+P04350+Q3ZCM7+P07437+P68363+Q9BQE3+Q6PEY2+Q13885+Q9BVA1+Q9BUF5); assay: Binding affinity to microtubule polymerization (unknown origin) assessed as formation of microtubule at 27.5 uM measured for 2 hrs by plate reader method; type: protein-complex assay
In short: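 25 μM tubulin in GAB buffer with compound at 27.5 μM or DMSO vehicle; podophyllotoxin 27.5 μM as destabiliser control. Polymerisation started by raising temperature from 4 to 37 °C at time 0; microtubule formation followed as absorbance increase over time.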

HeLa [9] = assay: Cytotoxicity against human HeLa cells assessed as inhibition of cell growth measured after 48 hrs by MTT assay; type: functional, cell-based
In short: (§3)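 MTT assay. Cells were exposed for 48 h to increasing concentrations of compound. Ovarian A2780 was paired with its P-gp-overexpressing A2780AD counterpart, and HeLa with HeLa β3, which overexpresses the tubulin β3 isotype. IC50 is the mean ± SD of three independent experiments.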

A2780 [10] = assay: Cytotoxicity against human A2780 cells assessed as inhibition of cell growth measured after 48 hrs by MTT assay; type: functional, cell-based; details: A2780, 48 h; in short: as §3
HeLa [11] = assay: Cytotoxicity against human HeLa cells overexpressing tubulin beta3 assessed as inhibition of cell growth measured after 48 hrs by MTT assay; type: functional, cell-based; in short: as §3
A2780 [12] = assay: Cytotoxicity against human A2780AD cells assessed as inhibition of cell growth measured after 48 hrs by MTT assay; type: functional, cell-based; details: A2780, 48 h; in short: as §3
A549 = assay: Cytotoxicity against human A549 cells assessed as inhibition of cell growth measured after 48 hrs by MTT assay; type: functional, cell-based; details: A549, 48 h
[13] = Ratio of IC50 for cytotoxicity against human HeLa cells overexpressing tubulin beta3 assessed as inhibition of cell growth measured after 48 hrs to IC50 for cytotoxicity against human HeLa cells assessed as inhibition of cell growth measured after 48 hrs; type: functional; in short: as §2
SCC-4 [14] = assay: Induction of autophagy in human SCC-4 cells assessed as increase in LC3-II to LC3-I ratio at 10 uM incubated for 30 mins in presence of EBSS followed by compound addition and measured after 3 hrs by Western blot analysis; type: functional, cell-based
In short: (§4)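 SCC4 cells were pre-incubated with or without EBSS for 30 min, then given 10 μM compound, with 10 μM chloroquine as reference, for 3 h. LC3-I/II was assessed by Western blot with GAPDH loading control. The LC3-II/LC3-I ratio came from densitometry, as mean ± SEM of four experiments, with an unpaired one-tailed t-test.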

SCC-4 [15] = assay: Induction of autophagy in human SCC-4 cells assessed as increase in LC3-II to LC3-I ratio at 10 uM in absence of EBSS measured after 3 hrs by Western blot analysis; type: functional, cell-based; in short: as §4
KYSE-520 cell line [16] = assay: Cytotoxicity against human KYSE520 cells assessed as inhibition of cell growth measured after 72 hrs by alamar blue viability assay; type: functional, cell-based; details: KYSE-520, 72 h
In short: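 KYSE-520 oesophageal cells were exposed to at least 8 increasing concentrations for 48 h or 72 h. Viability was read out to give IC50, as the mean ± SD of at least three independent experiments.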

[17] = Cytotoxicity against human TR146 cells assessed as reduction in cell viability measured after 48 hrs by alamar blue viability assay; type: functional, cell-based; details: TR146, 48 h
In short: (§5)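 Oral squamous carcinoma cells were exposed for 48 h to at least 8 increasing concentrations. Viability was read by AlamarBlue. IC50 is the concentration that halves viability, taken as the mean ± SD of at least three independent experiments.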

KYSE-520 cell line [18] = assay: Induction of apoptosis in human KYSE520 cells assessed as increase in apoptotic cells at 3 to 10 uM after 72 hrs by Annexin V-FITC/PI staining based flow cytometry method; type: functional, cell-based; details: dose 3-10 µM
In short: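 KYSE-520 cells were treated at 3 and 10 μM for 72 h, then analysed by flow cytometry after Annexin V/PI dual staining.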

SCC-4 [19] = assay: Cytotoxicity against human SCC-4 cells assessed as reduction in cell viability measured after 48 hrs by alamar blue viability assay; type: functional, cell-based; details: SCC-4, 48 h; in short: as §5
SCC-4 [20] = assay: Induction of apoptosis in human SCC-4 cells assessed as increase in apoptotic cells at 2 uM after 48 hrs by Annexin V-FITC/PI staining based flow cytometry method; type: functional, cell-based
In short: (§6)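 SCC4 cells were treated at 0.5 or 2 μM for 48 h, then stained with Annexin V/PI and analysed by flow cytometry. Data are mean ± SEM of three independent experiments, with an unpaired one-tailed t-test versus vehicle.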

Ca9-22 = assay: Cytotoxicity against human Ca9-22 cells assessed as reduction in cell viability measured after 48 hrs by alamar blue viability assay; type: functional, cell-based; details: Ca9-22, 48 h; in short: as §5
SCC-4 [21] = assay: Induction of apoptosis in human SCC-4 cells assessed as increase in apoptotic cells at 0.5 uM after 48 hrs by Annexin V-FITC/PI staining based flow cytometry method; type: functional, cell-based; in short: as §6
[22] = Cytotoxicity against human Primary oral epithelial cells assessed as inhibition of cell growth measured after 24 hrs by neutral red uptake assay; type: toxicity, cell-based; in short: as §1
OE33 = assay: Cytotoxicity against human OE33 cells assessed as inhibition of cell growth measured after 72 hrs by MTT assay; type: functional, cell-based; details: OE33, 72 h
In short: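 Oesophageal adenocarcinoma lines were exposed to at least 8 increasing concentrations for 72 h. Viability was measured by MTT. IC50 is the mean ± SD of at least three independent experiments.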

## CC(=O)OC1=C(c2cccc3ccccc23)Oc2cc3ccccc3cc2-n2cccc21
[1]
  Activity: >=70%
HL-60 [2]
  Activity: Active
HL-60 [3]
  Activity: Active
HL-60 [4]
  Activity: Active
Emu-TCL1
  Activity: Active
[5]
  Activity: >=50%
[6]
  inhibition: Active

## CC(=O)OC1=C(c2cccc3ccccc23)Oc2ccc(C)cc2-n2cccc21
[5]
  Activity: <30%
[7]
  Activity: >=50%
NIH3T3
  EC50: 300 nM

## COc1cc([C@@H]2c3cc4c(cc3[C@H](O)[C@H]3COC(=O)[C@H]23)OCO4)cc(OC)c1OC [PODOFILOX]
[8]
  Ratio IC50: 1.33
Tubulin (Homo sapiens)
  Activity: Active
HeLa [9]
  IC50: 17 nM
A2780 [10]
  IC50: 15 nM
HeLa [11]
  IC50: 14 nM
A2780 [12]
  IC50: 20 nM
A549
  IC50: 12 nM
[13]
  Ratio IC50: 0.82

## CC(=O)OC1=C(c2cccc3ccccc23)Oc2ccc(N3CCN(C)CC3)cc2-n2cccc21
[1]
  Activity: <30%
Emu-TCL1
  Activity: Active
NIH3T3
  EC50: 45000 nM

## CC(=O)OC1=C(c2cccc3ccccc23)Oc2cc3c(cc2-n2cccc21)OCO3
[5]
  Activity: >=50%
[7]
  Activity: >=50%
NIH3T3
  EC50: 150 nM

## CCN(CC)CCCC(C)Nc1ccnc2cc(Cl)ccc12 (centres undefined)
SCC-4 [14]
  Activity: Active
SCC-4 [15]
  Activity: Active

## CN(C)C(=O)OC1=C(c2cccc3ccccc23)Oc2ccc(Cl)cc2-n2cccc21
[5]
  Activity: >=50%
[7]
  Activity: >=50%

## CCN(CC)CCCC(C)NC(=O)OC1=C(c2cccc3ncccc23)Oc2cc3ccccc3cc2-n2cccc21 (racemic)
SCC-4 [14]
  Activity: Active
KYSE-520 cell line [16]
  IC50: 41900 nM
[8]
  Ratio IC50: 1.18
Tubulin (Homo sapiens)
  Activity: Active
[17]
  IC50: 1500 nM
KYSE-520 cell line [18]
  Activity: Active
SCC-4 [19]
  IC50: 910 nM
[1]
  Activity: >=70%
HL-60 [2]
  Activity: Active
SCC-4 [20]
  Activity: Active
HL-60 [3]
  Activity: Active
HL-60 [4]
  Activity: Active
HeLa [9]
  IC50: 921 nM
A2780 [10]
  IC50: 1030 nM
Ca9-22
  IC50: 2000 nM
Emu-TCL1
  Activity: Active
HeLa [11]
  IC50: 661 nM
A2780 [12]
  IC50: 1210 nM
A549
  IC50: 1380 nM
[6]
  inhibition: Active
SCC-4 [21]
  Activity: Active
[22]
  EC50 at 24 h: 45000 nM
OE33
  IC50: 1380 nM
NIH3T3
  EC50: 6000 nM
SCC-4 [15]
  Activity: Active
[13]
  Ratio IC50: 0.72
